ADAM17 inh = ADAM17 inhibitors, primary screen, biochemical, QFRET | Disintegrin and metalloproteinase domain-containing protein 17 (Homo sapiens), P78536 | recombinant ADAM17, EDANS/DABCYL FRET peptide cleavage | inhibition, % at 6.95 µM | 370,000 tested, 0.83% active;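 active = inhibition above the mean of compounds lying between control limits plus 3 SD, set per campaign, cut at about 8.5% in these data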;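 note: 0% = DMSO-only wells as the low control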
CaV13 ICDI inh = Disruptors of the CACNA1D IQ motif to Ca2+-dependent inactivation inhibitor domain association, primary screening, Förster resonance energy transfer in intact living …. HEK cells, CFP/YFP FRET ICDI-IQ, plate reader, 10 min; percent FRET-ratio fall versus neutral wells. 340,000 tested, 0.098% active. inhibition, % at 12.3 µM;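 active = mean replicate inhibition of at least 30% and at least 1% of replicates passing that level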;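 note: 0% = median of the neutral control wells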
CendR NRP1 mod = modulators of CendR peptide binding to NRP-1, primary screen, biochemical, fluorescence polarization, uHTS; inhibition, % at 25 µM; Neuropilin-1 (Homo sapiens), O14786; FAM-RPARPAR peptide binding to NRP-1; 360,000 tested, 0.85% active; AID 602438, 2012;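 active = inhibition or corrected inhibition above about 18%, plus a signal ratio from 0.5 to 1.5, limit read from the data, passing the limit was not always enough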
Target sequence (O14786 whole entry, looked up): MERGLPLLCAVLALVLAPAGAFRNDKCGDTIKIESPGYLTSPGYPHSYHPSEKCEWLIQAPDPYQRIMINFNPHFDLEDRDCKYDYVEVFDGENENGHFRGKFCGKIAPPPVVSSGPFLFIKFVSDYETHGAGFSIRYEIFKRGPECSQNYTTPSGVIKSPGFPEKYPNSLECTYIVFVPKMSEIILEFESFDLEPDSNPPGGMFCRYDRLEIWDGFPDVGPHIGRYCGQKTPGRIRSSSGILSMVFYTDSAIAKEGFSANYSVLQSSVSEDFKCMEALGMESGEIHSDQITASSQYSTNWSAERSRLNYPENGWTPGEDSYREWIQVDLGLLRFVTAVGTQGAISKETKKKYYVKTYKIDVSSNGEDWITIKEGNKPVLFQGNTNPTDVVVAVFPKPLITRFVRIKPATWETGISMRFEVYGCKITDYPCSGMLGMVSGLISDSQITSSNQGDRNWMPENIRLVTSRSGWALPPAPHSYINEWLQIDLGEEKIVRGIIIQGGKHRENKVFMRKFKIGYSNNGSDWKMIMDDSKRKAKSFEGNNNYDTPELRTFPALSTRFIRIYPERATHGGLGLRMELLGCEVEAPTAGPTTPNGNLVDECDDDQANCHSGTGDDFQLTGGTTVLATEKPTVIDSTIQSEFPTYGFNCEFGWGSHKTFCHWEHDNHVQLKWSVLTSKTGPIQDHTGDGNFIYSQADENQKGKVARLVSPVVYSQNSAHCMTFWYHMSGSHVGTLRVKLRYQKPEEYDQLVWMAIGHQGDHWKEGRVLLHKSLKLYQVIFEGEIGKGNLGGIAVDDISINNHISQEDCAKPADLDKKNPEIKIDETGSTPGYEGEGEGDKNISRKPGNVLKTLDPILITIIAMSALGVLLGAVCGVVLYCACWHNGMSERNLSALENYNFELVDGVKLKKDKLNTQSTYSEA
Arrestin-AP2 inh = inhibitors of beta-arrestin/AP2 binding, primary screen, biochemical, GPCR trafficking, flow cytometry | 340,000 tested, 0.31% active | inhibition, % at 10 µM | FITC-arrestin peptide / GST-AP2 beads; AP2 beta2 appendage carries R879A mutation | AID 504490, 2011 | beta-arrestin 1 C-terminal peptide binding to AP2 beta2-adaptin appendage (human);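 active = inhibition above a set limit, near 3 SD of compounds lacking own fluorescence, cut at about 54% in these data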;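 note: plate controls were DMSO wells for no effect and 5 µM unlabelled arrestin peptide for full effect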
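system = GST-tagged AP2 beta2-adaptin appendage (R879A) on 4 µm glutathione beads | reagent = FITC-labelled arrestin peptide probe, 50 nM final | schedule = compound with beads 12 min RT, then probe 1 h RT | signal = HyperCyt-sampled flow cytometry, FL1 channel, ex 488/em 535 nm | read-out = percent response from loss of bead-bound FITC fluorescence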
ADAM10 inh = human ADAM10 inhibitors, primary screen, biochemical, QFRET, HTS | recombinant ADAM10, EDANS/DABCYL FRET peptide cleavage, 3 h | inhibition, % at 7 µM | 370,000 tested, 0.62% active;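 active = inhibition above a per-campaign cutoff equal to the mean of compounds falling between control-based bounds plus 3 SD, cut at about 20% in these data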;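 note: 0% = DMSO wells while the 100% control is not disclosed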
FAS-TE inh = FAS thioesterase domain inhibitors, primary screen, biochemical, fluorescence intensity, uHTS. Fatty acid synthase (Homo sapiens), P49327. recombinant FAS-TE, OMFH fluorogenic substrate, fluorescence endpoint. inhibition, % at 15 µM. 360,000 tested, 0.67% active. AID 602261, 2012;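 active = compounds whose normalised, plate-corrected inhibition of enzyme fluorescence in the single-dose primary screen is 50% or more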;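 note: 0% = DMSO with enzyme and 100% = substrate without enzyme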
ADAM10 counter = ADAM10 inhibitors, counter-screen for ADAM17 exosite inhibitor project, biochemical, FRET, human ADAM10 | shares compounds with ADAM17 inh | recombinant ADAM10, EDANS/DABCYL FRET peptide cleavage, 3 h | inhibition, % at 6.95 µM | 2,900 tested, 47% active | AID 743256, 2014;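 active = mean inhibition over the triplicate runs exceeds the activity threshold set in the earlier primary screen, cut at about 20% in these data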;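 note: 0% = DMSO wells and 100% = marimastat wells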
ADAM17 confirm = ADAM17 inhibitors, hit retest, confirmation, biochemical, QFRET peptide cleavage; 2,900 tested, 65% active; AID 743257, 2014; shares compounds with ADAM17 inh; inhibition, % at 6.95 µM; recombinant ADAM17, EDANS/DABCYL QFRET peptide cleavage;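 active = mean inhibition across replicates above the hit cutoff set in the primary screen, cut at about 8.5% in these data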;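 note: 0% = DMSO wells and 100% = marimastat wells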
* hit, by the source's call. Rows were chosen to be rich in hits. Some 2.9% of all compounds tested hit in one or more screens of this group.

CCc1noc(C)c1C(=O)N1CCN(c2cccc(Cl)c2)CC1 was read as ADAM17 inh 1, CaV13 ICDI inh -17, CendR NRP1 mod 6, ADAM10 inh 0 and FAS-TE inh -5.
For O=C(NCCc1ccccc1)OCc1cn(Cc2cccc(F)c2F)nn1 the results were ADAM17 inh -3 and ADAM10 inh -1.
Screening CCCN1C/C(=C/c2ccc3c(c2)OCO3)C(=O)/C(=C/c2ccc3c(c2)OCO3)C1 returned ADAM17 inh 10*, CaV13 ICDI inh -3, CendR NRP1 mod -8, Arrestin-AP2 inh 19, ADAM10 inh -7, FAS-TE inh -2, ADAM10 counter 4 and ADAM17 confirm 28*.
Screening O=C(C[C@H]1C[C@H](C(=O)N2CCCCC2)[C@@]2(CCc3ccccc3)c3[nH]c4ccc(Cl)cc4c3CCN2C1=O)NCc1cccc(C(F)(F)F)c1 returned ADAM17 inh -4, CaV13 ICDI inh -4, CendR NRP1 mod -1, Arrestin-AP2 inh -12, ADAM10 inh 2 and FAS-TE inh 36.
For CC(=O)Nc1ccc(NC2=Nc3ccccc3N3C2=Nc2c(c(C)nn2-c2ccccc2)C3c2ccccc2)cc1 (centres undefined) the results were ADAM17 inh 1, CaV13 ICDI inh -7, CendR NRP1 mod 82, Arrestin-AP2 inh 23, ADAM10 inh 4 and FAS-TE inh 46.
For O=C(c1ccccc1Cl)N1N=C(c2cccs2)CC1c1cccc(O)c1 (centres undefined) the results were ADAM17 inh 9.0*, CaV13 ICDI inh -3, CendR NRP1 mod -4, Arrestin-AP2 inh 5, ADAM10 inh 11, FAS-TE inh 3, ADAM10 counter 3 and ADAM17 confirm 3.
c1cc2c(cc1-n1cnnn1)OCO2 was read as ADAM17 inh -4, CaV13 ICDI inh 3, CendR NRP1 mod 4, Arrestin-AP2 inh -3, ADAM10 inh 1 and FAS-TE inh -3.
Screening CC(=O)C1=C(C)N(Cc2ccc(F)cc2)C(=S)NC1c1cccc(F)c1 (centres undefined) returned ADAM17 inh 3, CaV13 ICDI inh -3 and ADAM10 inh 11.
CCCn1nnnc1NCc1cccc(OC)c1OC was read as ADAM17 inh -1, CaV13 ICDI inh -19, CendR NRP1 mod 15, Arrestin-AP2 inh 39, ADAM10 inh 10 and FAS-TE inh -4.
Screening C[C@H](NS(=O)(=O)c1ccc([N+](=O)[O-])cc1)C(=O)NCCNC(=O)[C@@H](C)NS(=O)(=O)c1ccc([N+](=O)[O-])cc1 returned ADAM17 inh -6 and ADAM10 inh -9.
For CCCC/C=C1/[C@@H](C(C)C)N(Cc2ccc3c(c2)OCO3)C2=N[C@H](c3ccccc3)CC(=O)N21 the results were ADAM17 inh 4 and ADAM10 inh 9.
For COc1cccc(C(Nc2ccccc2)c2ccc3ccc(C)nc3c2O)c1 (centres undefined) the results were ADAM17 inh 17*, CaV13 ICDI inh -5, CendR NRP1 mod 4, ADAM10 inh 11, ADAM10 counter 13 and ADAM17 confirm 15*.
O=[N+]([O-])c1cccnc1N1CCN(Cc2ccc3c(c2)OCO3)CC1 was read as ADAM17 inh -2, CaV13 ICDI inh 6, CendR NRP1 mod -6, Arrestin-AP2 inh 23, ADAM10 inh -7 and FAS-TE inh 22.
For CCc1nc2c(OCC(=O)c3ccc(F)cc3)cccn2c1N(C)C(=O)c1ccc(OC)cc1 the results were ADAM17 inh -3, CaV13 ICDI inh -5, CendR NRP1 mod -3, ADAM10 inh -9 and FAS-TE inh 0.
`CCc1ccc(N2CC(C(=O)Nc3ccc(C)c(S(=O)(=O)N4CCOCC4)c3)CC2=O)cc1` (centres undefined) gave ADAM17 inh 9.8*, CaV13 ICDI inh -3, CendR NRP1 mod 6, Arrestin-AP2 inh -12, ADAM10 inh 7, FAS-TE inh 7, ADAM10 counter 2 and ADAM17 confirm 3.
CC1(C(=O)NCc2cccc(C(F)(F)F)c2)CCN1C1Cc2ccccc2C1 (centres undefined) was read as ADAM17 inh -5, CaV13 ICDI inh -4, CendR NRP1 mod -12, ADAM10 inh -10 and FAS-TE inh 20.
COc1ccc(S(=O)(=O)Nc2ccc3ccccc3c2)cc1C was read as ADAM17 inh 10*, CaV13 ICDI inh -5, CendR NRP1 mod 6, Arrestin-AP2 inh 7, ADAM10 inh 19, FAS-TE inh 29, ADAM10 counter 29* and ADAM17 confirm 18*.
`CC(Oc1ccc(Cl)cc1Cl)C(=O)Nc1ccc(O)cc1` (centres undefined) gave ADAM17 inh 8.8*, CaV13 ICDI inh 0, CendR NRP1 mod 3, Arrestin-AP2 inh -11, ADAM10 inh 6, FAS-TE inh 8, ADAM10 counter 5 and ADAM17 confirm 6.
For CN1CCN(C(=S)NC(=O)c2ccc(Cl)cc2)CC1 the results were ADAM17 inh -5, CaV13 ICDI inh -5, CendR NRP1 mod 2, Arrestin-AP2 inh -15, ADAM10 inh -7 and FAS-TE inh -2.
Screening C=CC[C@H](CC(=O)N[C@H](CO)Cc1ccccc1)C(=O)N[C@H](COC(=O)[C@H](CC=C)CC(=O)OC(C)(C)C)Cc1c[nH]c2ccccc12 returned ADAM17 inh 11*, CaV13 ICDI inh -9, CendR NRP1 mod 5, Arrestin-AP2 inh 0, ADAM10 inh 18, FAS-TE inh 8, ADAM10 counter 26* and ADAM17 confirm 13*.

Screens from PubChem BioAssay.
